The results in this text go back to ChEMBL document CHEMBL1142063, “Synthesis of omeprazole analogues and evaluation of these as potential inhibitors of the multidrug efflux pump NorA of Staphylococcus aureus” (2007).

In assay [1] the test system is Staphylococcus aureus. The assay can be described thus: Antibacterial activity against Staphylococcus aureus SA1199B overexpressing NorA at 5 ug by disk diffusion method. In kind it is functional. Conditions: read-out: IZ. Put shortly: (§1)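 Agar diffusion on Mueller-Hinton agar (adjusted to 20 μg/ml Ca²⁺ and 10 μg/ml Mg²⁺), used plain or with the efflux inhibitor incorporated at the stated concentration. Disks were 5 μg for the fluoroquinolones and 30 μg for chloramphenicol. Plates were incubated overnight at 37°C, and inhibition zone diameters were measured. Values are means of at least three independent experiments.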
(Agar diffusion results depend on both activity and mobility in agar.)

Assay [2] concerns Staphylococcus aureus. The experiment in a line: Increase in 5 ug levofloxacin antibacterial activity against Staphylococcus aureus SA1199B mutant overexpressing NorA at 128 ug/ml by disk diffusion method. In kind it is functional. The gist of the method:
as §1

Assay [3] deals with Staphylococcus aureus. The assay can be described thus: Increase in 64 ug/ml Norfloxacin antibacterial activity against Staphylococcus aureus SA1199B mutant overexpressing NorA at 128 ug/ml by checker board method. The assay is classed as functional.
The test system of assay [4] is Staphylococcus aureus. The experiment in a line: Increase in 5 ug ofloxacin antibacterial activity against Staphylococcus aureus SA1199B mutant overexpressing NorA at 128 ug/ml by disk diffusion method. In kind it is functional. Put shortly: as §1
The subject of assay [5] is Staphylococcus aureus. The assay can be described thus: Increase in 5 ug sparfloxacin antibacterial activity against Staphylococcus aureus SA1199B mutant overexpressing NorA at 128 ug/ml by disk diffusion method. The assay is classed as functional. The gist of the method:
as §1

Assay [6] deals with Staphylococcus aureus. The experiment in a line: Increase in 5 ug Norfloxacin antibacterial activity against Staphylococcus aureus SA1199B mutant overexpressing NorA at 128 ug/ml by disk diffusion method. The assay is classed as functional. The gist of the method: as §1
Assay [7] deals with Staphylococcus aureus. The assay can be described thus: Increase in 2 ug/ml Norfloxacin antibacterial activity against wild type Staphylococcus aureus SA1199 at 128 ug/ml by checker board method. In kind it is functional.
Assay [8] has as its system Staphylococcus aureus. The assay can be described thus: Antibacterial activity against Staphylococcus aureus. The assay is classed as functional. The gist of the method:
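Tube broth dilution MIC against SA-1199 and NorA-overproducing SA-1199B in Mueller-Hinton broth with 20 μg/ml Ca²⁺ and 10 μg/ml Mg²⁺. Inoculum was a 4–5 h 37°C culture diluted 1/10 (≈10⁶ CFU/ml). Compound range was 512 to 1 μg/ml, dissolved in DMSO (final ≤4%).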

The test system of assay [9] is Staphylococcus aureus. The experiment in a line: Increase in 5 ug moxifloxacin antibacterial activity against Staphylococcus aureus SA1199B mutant overexpressing NorA at 128 ug/ml by disk diffusion method. In kind it is functional. The gist of the method: as §1
In assay [10] the test system is Staphylococcus aureus. The experiment in a line: Increase in 30 ug chloramphenicol antibacterial activity against Staphylococcus aureus SA1199B mutant overexpressing NorA at 128 ug/ml by disk diffusion method. In kind it is functional. The gist of the method: as §1
In assay [11] the test system is Staphylococcus aureus. The assay can be described thus: Increase in 5 ug ciprofloxacin antibacterial activity against Staphylococcus aureus SA1199B mutant overexpressing NorA at 128 ug/ml by disk diffusion method. In kind it is functional. The gist of the method: as §1
The subject of assay [12] is Staphylococcus aureus. The experiment in a line: Increase in 16 ug/ml Norfloxacin accumulation in wild type Staphylococcus aureus SA1199 at 128 ug/ml after 20 mins. In kind it is functional. The gist of the method: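 Mid-exponential SA-1199 cells were washed and resuspended in 50 mM sodium phosphate, pH 7.0. They were exposed at time zero to norfloxacin at one-quarter MIC, alone or with EPI at 128 μg/ml. At 5–20 min, cells were spun through silicone-paraffin oil into orthophosphoric acid. Lysate norfloxacin was measured by C18 HPLC with fluorescence detection (ex 240, em 280 nm) and normalized to BCA protein (ng/mg). Triplicate experiments, mean reported.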

For assay [13], the system named is Staphylococcus aureus. The assay can be described thus: Increase in 16 ug/ml Norfloxacin accumulation in Staphylococcus aureus SA1199B mutant overexpressing NorA at 128 ug/ml after 20 mins. In kind it is functional. The gist of the method:
(§2)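 SA-1199B was grown to mid-exponential phase in MH broth (4–5 h, 37°C, shaken), then washed and resuspended in 50 mM sodium phosphate, pH 7.0. Cells got norfloxacin at one-quarter MIC, alone or with inhibitor at 128 μg/ml. At 5–20 min, cells were spun through silicone-paraffin oil into orthophosphoric acid. Norfloxacin was measured by HPLC fluorescence (ex 240/[…]) as ng/mg BCA protein. Means of triplicate experiments.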

In assay [14] the test system is Staphylococcus aureus. The assay can be described thus: Increase in 16 ug/ml Norfloxacin accumulation in Staphylococcus aureus SA1199B mutant overexpressing NorA measured per milligram of cell protein at 128 ug/ml after 20 mins. The assay is classed as functional, organism-based. Put shortly: as §2
Assay [15] has as its system Staphylococcus aureus. The assay can be described thus: Increase in 16 ug/ml Norfloxacin accumulation in Staphylococcus aureus SA1199B mutant overexpressing NorA measured per mg of cell protein at 128 ug/ml after 5 mins. In kind it is functional, organism-based. Put shortly:
as §2

As for `CC1COc2c(N3CCN(C)CC3)c(F)cc3c(=O)c(C(=O)O)cn1c23` (centres undefined) [OFLOXACIN], in assay [1], the zone of inhibition at 5 µg/disc was 27 mm.

One may read the MIC as the lowest concentration that inhibits growth of the organism. Turning to `[O-][S+](Cc1nc2ccccc2n2cccc12)c1ncc[nH]1` (centres undefined), the “inhibition zone (IZ)” value turned out to be 22 mm in assay [2]; 19 mm in [4]; 27 mm in assay [5]; 6 mm in assay [6]; 27 mm in assay [9]; 25 mm in assay [10]. Moreover, the “inhibition zone (IZ)” value in assay [11] amounted to 15 mm. For the same molecule, the MIC is 32 µg/mL in assay [3], 2 µg/mL in [7] and more than 512 µg/mL in [8].

Take `CCn1cc(C(=O)O)c(=O)c2cc(F)c(N3CCNCC3)cc21` [NORFLOXACIN]: the zone of inhibition at 5 µg/disc in [1] was 27 mm.

In the case of `Cn1c([S+]([O-])Cc2nc3ccccc3n3cccc23)nc2ccccc21` (centres undefined), the “inhibition zone (IZ)” value in assay [2] is listed as 23 mm; in assay [4], 20 mm; in assay [5] it was 27 mm; in assay [6], 6 mm; in assay [9], 27 mm; in assay [10], 25 mm. Further, the “inhibition zone (IZ)” value in assay [11] worked out at 15 mm. Further, the MIC in assay [3] was 32 µg/mL; in assay [7], 2 µg/mL; in assay [8], more than 512 µg/mL.

As to `COc1ccc2[nH]c([S+]([O-])Cc3nc4cc(OC)ccc4n4cccc34)nc2c1` (centres undefined), the “inhibition zone (IZ)” value is recorded as 24 mm in assay [2]; 25 mm in [4]; 29 mm in [5]; 16 mm in [6]; 28 mm in assay [9]; 27 mm in assay [10]. In addition, the “inhibition zone (IZ)” value in [11] turned out to be 24 mm. Also, the MIC is 8 µg/mL in assay [3], 1 µg/mL in assay [7] and more than 512 µg/mL in assay [8]. Besides, the Activity in [12] amounted to 10%; in [13], 40%. The Drug uptake worked out at 400 ng/mg in assay [14] and 270 ng/mg in assay [15].

In the case of `Cn1ccnc1[S+]([O-])Cc1nc2ccccc2n2cccc12` (centres undefined), the “inhibition zone (IZ)” value in [2] came out at 22 mm; in assay [4] it was 19 mm; in assay [5], 27 mm; in assay [6], 6 mm; in [9] it was 27 mm; in [10], 25 mm. Also, the “inhibition zone (IZ)” value in assay [11] turned out to be 14 mm. Besides, the MIC in assay [3] was 32 µg/mL; in assay [7], 2 µg/mL; in assay [8], more than 512 µg/mL.

As for `COc1ccc2[nH]c([S+]([O-])Cc3nc4ccccc4n4cccc34)nc2c1` (centres undefined), the “inhibition zone (IZ)” value came to 24 mm in assay [2]; 25 mm in [4]; 27 mm in assay [5]; 15 mm in assay [6]; 28 mm in assay [9]; 26 mm in [10]. For the same molecule, the “inhibition zone (IZ)” value in [11] is reported as 24 mm. In addition, the MIC in assay [3] is 8 µg/mL; in assay [7], 1 µg/mL; in [8], more than 512 µg/mL. Besides, the Activity stood at 10% in assay [12] and 40% in [13]. For the same molecule, the Drug uptake was determined as 400 ng/mg in assay [14] and 270 ng/mg in [15].

In the case of `COc1ccc2c(c1)nc([S+]([O-])Cc1nc3ccccc3n3cccc13)c1cccn12` (centres undefined), the “inhibition zone (IZ)” value turned out to be 22 mm in [2]; 19 mm in [4]; 27 mm in assay [5]; 6 mm in assay [6]; 27 mm in [9]; 25 mm in assay [10]. In [11], the “inhibition zone (IZ)” value is 17 mm. The MIC in assay [3] is 32 µg/mL; in assay [7] it was 2 µg/mL; in assay [8], more than 512 µg/mL.

For the molecule `COc1ccc2[nH]c([S+]([O-])Cc3nc4ccc(Cl)cc4n4cccc34)nc2c1` (centres undefined), the “inhibition zone (IZ)” value in assay [2] is 23 mm; in assay [4] it was 21 mm; in assay [5], 27 mm; in assay [6], 10 mm; in [9] it was 27 mm; in assay [10], 25 mm. Further, the “inhibition zone (IZ)” value in assay [11] is on record as 19 mm. Moreover, the minimum inhibitory concentration (MIC) is 16 µg/mL in assay [3], 1 µg/mL in [7] and more than 512 µg/mL in [8]. For the same molecule, the figures for the Activity in [12] and in assay [13] were 10% and 40%, respectively. For the same molecule, the Drug uptake was 400 ng/mg in assay [14] and 270 ng/mg in assay [15].

For `COc1ccc2c(c1)nc(C[S+]([O-])c1nc3ccccc3[nH]1)c1cccn12` (centres undefined), the “inhibition zone (IZ)” value in assay [2] is recorded as 24 mm; in assay [4], 25 mm; in assay [5], 28 mm; in [6] it was 13 mm; in [9], 28 mm; in assay [10], 26 mm. The “inhibition zone (IZ)” value in assay [11] worked out at 22 mm. Also, the MIC was 8 µg/mL in assay [3], 1 µg/mL in assay [7] and more than 512 µg/mL in [8]. The Activity is reported as 10% in assay [12] and 40% in assay [13]. Besides, the Drug uptake in [14] was found to be 400 ng/mg; in assay [15], 270 ng/mg.

Take `O=C(O)c1cn(C2CC2)c2cc(N3CCNCC3)c(F)cc2c1=O` [CIPROFLOXACIN]: in [1], the zone of inhibition at 5 µg/disc worked out at 13 mm.

`[O-][S+](Cc1nc2ccccc2n2cccc12)c1nc2ccccc2[nH]1` (centres undefined): the “inhibition zone (IZ)” value amounted to 24 mm in [2]; 23 mm in [4]; 28 mm in [5]; 10 mm in [6]; 28 mm in [9]; 25 mm in assay [10]. Besides, in assay [11], the “inhibition zone (IZ)” value stood at 19 mm. Moreover, the figures for the minimum inhibitory concentration (MIC) in assay [3], in assay [7] and in assay [8] were 16 µg/mL, 1 µg/mL and more than 512 µg/mL, respectively. In addition, the Activity in [12] is 10%; in assay [13] it was 40%. In addition, the figures for the Drug uptake in assay [14] and in assay [15] were 400 ng/mg and 270 ng/mg, respectively.

Turning to `COc1c(N2C[C@@H]3CCCN[C@@H]3C2)c(F)cc2c(=O)c(C(=O)O)cn(C3CC3)c12` [MOXIFLOXACIN], the zone of inhibition at 5 µg/disc in assay [1] came to 27 mm.

Consider `[O-][S+](Cc1nc2ccccc2n2cccc12)c1ccccn1` (centres undefined), for which the “inhibition zone (IZ)” value was determined as 22 mm in assay [2]; 20 mm in assay [4]; 27 mm in assay [5]; 6 mm in [6]; 27 mm in assay [9]; 25 mm in assay [10]. In [11], the “inhibition zone (IZ)” value was found to be 17 mm. Besides, the results for the MIC in [3], in assay [7] and in [8] were 32 µg/mL, 2 µg/mL and more than 512 µg/mL, respectively.
